# Source: PubChem BioAssay AID504403 (Broad Institute, 2011)
# Activity calls are given as the source filed them.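 How the source made its calls: active means active in every replicate test, each curve reaching caspase activation of 10% of the positive control signal; inconclusive means replicate tests disagree, some active and some inactive; inactive means inactive in every replicate test.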
# Assay: caspase activation in Bax/Bak-null MEFs, dose response, counter-screen for A1 inhibitor project, cell-based, mouse embryonic fibroblasts, luminescence, dry powder, set 3 (AID 504403)
# Conditions: Bax/Bak-/- MEF caspase activation, CaspaseGlo luminescence, 3 h; at 35 µM (top of the series)
# Procedure, shortened: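 Material – Bax/Bak-null MEF cells · Quantity – 2500 cells per well · Buffer or medium – RPMI-1640, 10% heat-inactivated FBS · Times – compound 3 h at 37 °C, pre-read cooling 30 min · Technique – Caspase-Glo luminescent caspase assay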
row,SMILES,caspase activation
1,O=c1c([N+](=O)[O-])c(Cl)c2ccccc2n1Cc1ccccc1,-0.005% (inactive)
2,Cn1c(=O)c(Sc2ccccn2)c(Sc2ccccn2)c2ccccc21,0.166% (inactive)
3,Cc1ccc(Sc2c(Sc3ccc(C)cc3)c3ccccc3n(Cc3ccccc3)c2=O)cc1,0.02% (inactive)
4,O=c1[nH]c2ccccc2c(O)c1[N+](=O)[O-],0.504% (inactive)
5,COCCn1c(=O)c(Sc2ccc(C)cc2)c(Sc2ccc(C)cc2)c2ccccc21,-0.103% (inactive)
6,COCCn1c(=O)c([N+](=O)[O-])c(Cl)c2ccccc21,0.693% (inactive)
7,Cn1c(=O)c([N+](=O)[O-])c(Sc2ccccn2)c2ccccc21,0.303% (inactive)
8,Cn1c(=O)c([N+](=O)[O-])c(Cl)c2ccccc21,0.366% (inactive)
9,Cn1c(=O)c([N+](=O)[O-])c(S(C)(=O)=O)c2ccccc21,-0.102% (inactive)
10,O=C(COc1ccc(Cl)cc1Cl)NNc1nc(N2CCOCC2)nc(N2CCOCC2)n1,-0.22% (inactive)
11,CCn1c(=O)c([N+](=O)[O-])c(Sc2ccc(C)cc2)c2ccccc21,-0.025% (inactive)
12,C/C(=N\Nc1nc(N2CCCCC2)nc(N2CCCCC2)n1)c1ccc(F)cc1,-0.284% (inactive)
13,COc1nc2ccccc2c(Cl)c1[N+](=O)[O-],0.674% (inactive)
14,Cc1ccc(Sc2c([N+](=O)[O-])c(=O)n(C)c3ccccc23)cc1,0.309% (inactive)
15,COc1ccc(CCNc2nc(N3CCCC3)nc(N3CCCC3)n2)cc1OC,0.084% (inactive)
16,CCn1c(=O)c(Sc2ccc(C)cc2)c(Sc2ccc(C)cc2)c2ccccc21,0.078% (inactive)
17,COc1ccc(CCNc2nc(N3CCOCC3)nc(N3CCOCC3)n2)cc1OC,0.042% (inactive)
18,CCn1c(=O)c([N+](=O)[O-])c(Cl)c2ccccc21,1.21% (inactive)
19,COc1c([N+](=O)[O-])c(=O)n(C)c2ccccc12,0.061% (inactive)
20,Cc1ccc(Sc2c([N+](=O)[O-])c(=O)n(Cc3ccccc3)c3ccccc23)cc1,1.91% (inactive)
21,COCCn1c(=O)c([N+](=O)[O-])c(Sc2ccc(C)cc2)c2ccccc21,0.682% (inactive)
22,Cc1ccc(S(=O)(=O)c2c([N+](=O)[O-])c(=O)n(C)c3ccccc23)cc1,0.276% (inactive)
23,COc1nc2ccccc2c(Sc2ccc(C)cc2)c1[N+](=O)[O-],0.017% (inactive)
24,COc1ccc(N2CCN(c3nc(NCCc4ccc(OC)c(OC)c4)nc(N4CCOCC4)n3)CC2)cc1,0.143% (inactive)
25,O=c1[nH]c2ccccc2c(Cl)c1[N+](=O)[O-],0.348% (inactive)
26,Cc1ccc(Sc2c(Sc3ccc(C)cc3)c3ccccc3n(C)c2=O)cc1,-0.06% (inactive)
